Results on eight compounds are retold here after ChEMBL document CHEMBL1150829, “Novel cytotoxic 4-phenylfuranocoumarins from Calophyllum dispar” (2001).

The test system of test [1] is KB. Put plainly: Growth inhibition of human KB cells at 5 to 6 ug/mL after 72 hrs by neutral red staining. The format is functional.
Test [2] deals with KB. Put plainly: Cytotoxicity against human KB cells after 72 hrs by neutral red staining. It is filed as functional. As to conditions: read-out: ED50 (the source's name). In a few lines:
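Human nasopharyngeal carcinoma KB cells exposed in triplicate to five concentrations (50 to 0.01 µg/mL) of pure compound, or none, for 72 h at 37 °C. Living cells stained with neutral red and optical density read at 540 nm. ED50 is the concentration inhibiting cell growth to 50% of control.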

Values after ≈ are worked out from the molar mass of the structure shown.

The term Inhibition denotes the drop in the measured response relative to a control, in per cent. The low end stands for a weak effect, the high end for a strong effect. On to `CC(C)CC(=O)c1c(O)c2c(c3c(-c4ccccc4)cc(=O)oc13)O[C@H](C(C)(C)O)C2`, for which, in the test with KB [1], the Inhibition is 50%. Moreover, the EC50 in the test on KB [2] was 9 µg/mL (≈ 21.3 µM).

For `CCCC(=O)c1c(O)c2c(c3c(-c4ccccc4)cc(=O)oc13)O[C@H](C(C)(C)O)C2`, the Inhibition in the test with KB [1] was determined as 50%.

For the compound `CCCC(=O)c1c2c(c3oc(=O)cc(-c4ccccc4)c3c1O)C[C@@H](C(C)(C)O)O2`, the EC50 in the test with KB [2] turned out to be 6 µg/mL (≈ 14.7 µM).

As for `CCC(C)C(=O)c1c2c(c3oc(=O)cc(-c4ccccc4)c3c1O)C[C@@H](C(C)(C)O)O2` (stereo not given in full), in the test on KB [2], the EC50 was determined as 5 µg/mL (≈ 11.8 µM).

As to `C=C(C)[C@@H]1Cc2c(c(C(=O)CC(C)C)c(O)c3c(-c4ccccc4)cc(=O)oc23)O1`, the EC50 in the test with KB [2] amounted to 40 µg/mL (≈ 98.9 µM).

Consider `CCC(C)C(=O)c1c(O)c2c(c3c(-c4ccccc4)cc(=O)oc13)O[C@H](C(C)(C)O)C2` (stereo not given in full), for which the Inhibition with KB [1] is reported as 50%. Besides, in the test on KB [2], the EC50 is 15 µg/mL (≈ 35.5 µM).

Consider `CC(C)CC(=O)c1c2c(c3oc(=O)cc(-c4ccccc4)c3c1O)C[C@@H](C(C)(C)O)O2` [CYCLOMAMMEISIN], for which the EC50 in the test with KB [2] is 6 µg/mL (≈ 14.2 µM).

On to `COc1cccc2c1C(=O)c1c(O)c3c(c(O)c1C2=O)C[C@@](O)(C(=O)CO)C[C@@H]3O[C@H]1C[C@H](N)[C@H](O)[C@H](C)O1` [DOXORUBICIN], for which the EC50 with KB [2] came to 0.058 µg/mL (≈ 0.107 µM).
